Each block holds one compound with its values, some of them ahead of it. The source made the active and inactive calls. No cut-off for these calls is given here.
Assays:
Cavia porcellus [1] = test: Inhibition of leukotriene E4 induced bronchoconstriction in anesthetized guinea pigs after intravenous administration at a dose of 10 mg/kg; type: functional
[2] = tested on: Cysteinyl leukotriene receptor (Cavia porcellus); test: Inhibitory activity to block binding of [3H]leukotriene D4 to LTD4 receptor sites in homogenized guinea pig lung at 10 uM
Cavia porcellus [3] = test: Inhibition of leukotriene E4 induced bronchoconstriction in anesthetized guinea pigs after aerosol administration as 1% solution; type: functional
Cavia porcellus [4] = test: (§1) Inhibition of leukotriene D4 induced bronchoconstriction in anesthetized guinea pigs after aerosol administration as 1% solution; type: functional, organism-based
Summary of the method: (§2)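 Guinea pigs given propranolol 0.1 mg/kg iv 5 min before 5-min ultrasonic nebulizer exposure to aqueous, NaOH-neutralized drug (% w/v) or distilled water, breathing spontaneously. LTD4 50 µg/kg iv 30 s after exposure; tracheal pressure change.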

[5] = molecular target: T1, Cysteinyl leukotriene receptor 1 (Cavia porcellus) (UniProt Q2NNR5); details: Lung, 10 uM
T1 sequence (whole entry): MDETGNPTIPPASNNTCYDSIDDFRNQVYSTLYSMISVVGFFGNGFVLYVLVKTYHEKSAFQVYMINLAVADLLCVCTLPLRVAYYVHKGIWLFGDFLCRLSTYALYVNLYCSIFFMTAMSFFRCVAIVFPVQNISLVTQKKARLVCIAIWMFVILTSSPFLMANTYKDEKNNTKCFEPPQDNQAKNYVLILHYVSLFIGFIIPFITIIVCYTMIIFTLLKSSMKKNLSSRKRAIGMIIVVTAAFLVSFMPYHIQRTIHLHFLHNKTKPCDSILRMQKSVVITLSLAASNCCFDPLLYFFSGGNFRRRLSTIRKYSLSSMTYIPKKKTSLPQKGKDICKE

[6] = molecular target: T2, Cysteinyl leukotriene receptor 1 (Cavia porcellus, UniProt Q2NNR5); test: Inhibitory activity of compound to block binding of [3H]leukotriene D4 to Cysteinyl leukotriene D4 receptor sites in homogenized guinea pig lung
T2 sequence (Q2NNR5 whole entry): T1 sequence (whole entry)
Summary of the method: (§3)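 Lung from male Hartley guinea pigs (400–500 g), homogenized in sucrose/Tris pH 7.5 with protease inhibitors; 30000g membrane pellet in 10 mM PIPES pH 7.5, 50 mM NaCl. Binding: Tyrode, 0.1% BSA, 1 mM glycine, 1 mM cysteine, 3.5 nM [3H]LTD4, 100–200 µg protein, 20 °C, 30 min; glass-fiber filtration. Nonspecific with 10^-6 M LTD4. Triplicate screen at 10 µM; IC50 by linear regression.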

Cavia porcellus [7] = test: Inhibition of leukotriene D4 induced bronchoconstriction in anesthetized guinea pigs after intravenous administration at a dose of 10 mg/kg; type: functional
Summary of the method: (§4)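 Male Hartley guinea pigs, 400–600 g, urethane 2 g/kg ip, jugular cannula, propranolol 0.1 mg/kg iv 5 min before challenge, succinylcholine 1.2 mg/kg iv, ventilated. Vehicle or drug iv 30 s before LTD4 25 µg/kg iv; tracheal pressure change.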

Cavia porcellus [8] = test: as §1; type: functional; summary of the method: as §2
Cavia porcellus [9] = test: Inhibition of leukotriene D4 induced bronchoconstriction in anesthetized guinea pigs after intravenous administration; type: functional; details: read-out: ID50 (the source's name); summary of the method: as §4
Cavia porcellus [10] = organism: Cavia porcellus; test: Activity against histamine induced bronchoconstriction in guinea pig, no significant inhibition at concentration of 1% by aerosol; NA means inactive; type: functional, organism-based
Rattus norvegicus = organism: Rattus norvegicus; test: Inhibitory activity to inhibit Inophore-induced arachidonic acid metabolism (inhibition of LTB4 formation) in rat; type: functional, organism-based
Summary of the method: (§5)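 Rat peritoneal macrophages adhered 90 min at 37 °C, labeled with [14C]arachidonic acid 90 min, washed. Compound 30 min at 37 °C, then A23187 0.5 µM for 20 min. LTB4 and PGE2 in medium by radioimmunoassay.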

Cavia porcellus [11] = organism: Cavia porcellus; test: Activity against platelet activating factor in guinea pig, no significant inhibition at concentration of 1% by aerosol; NA means inactive; type: functional, organism-based
Cavia porcellus [12] = test: Activity against platelet activating factor in guinea pig, no significant inhibition when compound dose (10 mg/kg) given intravenously; NA means inactive; type: functional, organism-based
Cavia porcellus [13] = test: Time taken for inhibition of antigen induced bronchoconstriction in guinea pig to decrease to 40%, compound was administered at a concentration of 1%, for 5 min by aerosol; type: functional
Summary of the method: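 Aerosol guinea pig bronchoconstriction with antigen challenge; drug given as 1% nebulized solution for 5 min. Duration taken as time for inhibition to fall to 40%.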

Cavia porcellus [14] = test: In vivo guinea pig bronchoconstriction against leukotriene C4 when administered a compound dose (mg/kg) intravenously; type: functional; details: Lung, iv, read-out: ID50 (the source's name)
Cavia porcellus [15] = organism: Cavia porcellus; test: In vitro activity to inhibit SRS-A induced contraction of guinea pig ileum
Cavia porcellus [16] = organism: Cavia porcellus; test: In vitro activity to inhibit leukotriene D4 induced contraction of guinea pig trachea; type: functional; details: read-out: pA2 (converted)
Summary of the method: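 Guinea pig tracheal smooth muscle contracted by LTD4; pA2 and Schild slope reported.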

Cavia porcellus [17] = test: In vivo guinea pig bronchoconstriction against leukotriene E4 when administered a compound dose(mg/kg) intravenously; type: functional; details: Lung, iv, read-out: ID50 (the source's name)
Cavia porcellus [18] = test: Duration of action of leukotriene E4 as time for inhibition to decrease to 40%, compound was administered at a dose of 10 mg/kg; type: functional
Summary of the method: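 Intravenous guinea pig bronchoconstriction with LTE4 challenge; drug 10 mg/kg iv. Duration taken as time for inhibition to fall to 40%.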

[19] = molecular target: T1, Cysteinyl leukotriene receptor 1 (Cavia porcellus); test: Inhibitory activity of compound to block binding of [3H]leukotriene D4 to Cysteinyl L-Cysteinyl leukotriene D4 receptor sites in homogenized guinea pig lung at 10 uM; summary of the method: as §3
[20] = Inhibitory activity to inhibit Inophore-induced arachidonic acid metabolism (inhibition of PGE-2 formation) in rat; type: functional; summary of the method: as §5
Cavia porcellus [21] = test: Duration of action of leukotriene D4 as time for inhibition to decrease to 40%, compound was administered at a dose of 10 mg/kg; type: functional
Summary of the method: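 Intravenous guinea pig bronchoconstriction with LTD4 challenge; drug 10 mg/kg iv. Duration taken as time for inhibition to fall to 40%.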

[22] = molecular target: Dual specificity calcium/calmodulin-dependent 3',5'-cyclic nucleotide phosphodiesterase 1A (Bos taurus, UniProt P14100); test: Inhibition of bovine heart Phosphodiesterase 1A
Dual specificity calcium/calmodulin-dependent 3',5'-cyclic nucleotide phosphodiesterase 1A, sequence (P14100 whole entry): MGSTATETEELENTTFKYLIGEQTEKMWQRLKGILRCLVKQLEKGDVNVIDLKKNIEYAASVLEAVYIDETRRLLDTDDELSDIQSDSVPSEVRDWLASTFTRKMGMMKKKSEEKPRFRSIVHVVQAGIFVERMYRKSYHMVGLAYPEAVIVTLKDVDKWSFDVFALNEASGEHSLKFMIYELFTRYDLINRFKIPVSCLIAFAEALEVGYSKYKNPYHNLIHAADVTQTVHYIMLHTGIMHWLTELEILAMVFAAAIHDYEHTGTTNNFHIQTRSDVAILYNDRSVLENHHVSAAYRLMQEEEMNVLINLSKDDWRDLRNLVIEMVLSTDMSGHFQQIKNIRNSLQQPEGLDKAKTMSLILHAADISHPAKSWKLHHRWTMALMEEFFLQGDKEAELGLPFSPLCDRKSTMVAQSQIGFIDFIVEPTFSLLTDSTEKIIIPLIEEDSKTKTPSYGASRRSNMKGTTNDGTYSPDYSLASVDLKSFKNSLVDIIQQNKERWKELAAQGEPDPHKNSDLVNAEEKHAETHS

Cavia porcellus [23] = test: In vivo guinea pig bronchoconstriction against leukotriene D4 when administered a compound dose (mg/kg) intravenously; type: functional; details: Lung, iv, read-out: ID50 (the source's name); summary of the method: as §4
Cavia porcellus [24] = test: Duration of action of leukotriene E4 as time for inhibition to decrease to 40%, compound administered at a concentration of 1%,for 5 min by aerosol; type: functional
Summary of the method: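 Aerosol guinea pig bronchoconstriction with LTE4 challenge; drug given as 1% nebulized solution for 5 min. Duration taken as time for inhibition to fall to 40%.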

Cavia porcellus [25] = organism: Cavia porcellus; test: Inhibitory activity to inhibit antigen induced bronchoconstriction in guinea pig; type: functional
Cavia porcellus [26] = test: Duration of action of leukotriene D4 as time for inhibition to decrease to 40%, compound was administered at a concentration 1%, for 5 min by aerosol; type: functional
Summary of the method: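 Aerosol guinea pig bronchoconstriction with LTD4 challenge; drug given as 1% nebulized solution for 5 min. Duration taken as time for inhibition to fall to 40%.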

Cavia porcellus [27] = test: Activity against histamine induced bronchoconstriction in guinea pig, no significant inhibition when compound dose (10 mg/kg) given intravenously; NA means inactive; type: functional, organism-based
[28] = molecular target: T1, Cysteinyl leukotriene receptor 1 (Cavia porcellus); test: Inhibitory activity of compound to block binding of radiolabeled leukotriene D4 to receptor sites in homogenized guinea pig lung at 10 uM; summary of the method: as §3
[29] = tested on: Cysteinyl leukotriene receptor 1 (Cavia porcellus); test: Inhibitory activity of compound to block binding of radiolabeled Cysteinyl leukotriene D4 receptor sites in homogenized guinea pig lung at 10 uM
[30] = molecular target: T1, Cysteinyl leukotriene receptor 1 (Cavia porcellus); test: Inhibition of leukotriene D4 induced bronchoconstriction in anesthetized guinea pigs after intravenous administration at a dose of 1 mg/kg; type: organism-based; parameters: dose 1 mg/kg

Compound: CCCc1c(OCCCCCOc2cc3c(cc2C(C)=O)CCC(CCC)(C(=O)O)O3)ccc(C(C)=O)c1O (stereo not drawn)
IC50 (Cavia porcellus [4]): 0.9 % conc
inhibition [5]: 70%
IC50 [6]: 2 µM
inhibition in vivo at 10 mg/kg (Cavia porcellus [7]): 56%
Inhibition (Cavia porcellus [8]): 51%
ED50 (Cavia porcellus [9]): 8 mg/kg

Compound: CCCc1c(OCCCCCCCOc2cc3c(cc2C(C)=O)CCC(C(=O)O)O3)ccc(C(C)=O)c1O (stereo not drawn)
inhibition [28]: 39%
Inhibition (Cavia porcellus [8]): 44%
inhibition [29]: 39%

Compound: CCCc1c(OCCCCCOc2cc3c(cc2C(C)=O)CCC(C(=O)O)O3)ccc(C=O)c1O (stereo not drawn)
inhibition [28]: 0%
inhibition [30]: 0%

Further lines, with some results ahead:

inhibition [2]: 88%
Compound: CCCc1c(OCCCOc2c(C)c(C)c3c(c2C)CCC(C)(C(=O)O)O3)ccc(C(C)=O)c1O (stereo not drawn)
inhibition in vivo at 10 mg/kg (Cavia porcellus [1]): 99%
Inhibition (Cavia porcellus [3]): 53%

IC50 (Cavia porcellus [4]): 0.007 % conc
IC50 (Rattus norvegicus): 4 µM
IC50 [6]: 4 µM
IC50 (Cavia porcellus [15]): 60 nM
inhibition [19]: 70%
IC50 [20]: 7 µM
IC50 [22]: 36 µM
Compound: CCCc1c(OCCCCCOc2cc3c(cc2C(C)=O)CCC(C(=O)O)O3)ccc(C(C)=O)c1O (stereo not drawn) [ABLUKAST]
inhibition (Cavia porcellus [10]): inactive
inhibition (Cavia porcellus [11]): inactive
inhibition (Cavia porcellus [12]): inactive
inhibition in vivo at 10 mg/kg (Cavia porcellus [7]): 93%
Duration (Cavia porcellus [13]): 250 min
ED50 (Cavia porcellus [14]): 3 mg/kg
Kb (Cavia porcellus [16]): 251 nM
Inhibition (Cavia porcellus [8]): 89%
ED50 (Cavia porcellus [17]): 1 mg/kg
Duration (Cavia porcellus [18]): 40 min
Duration (Cavia porcellus [21]): 40 min
ED50 (Cavia porcellus [23]): 5 mg/kg
ED50 (Cavia porcellus [9]): 5 mg/kg
Duration (Cavia porcellus [24]): 90 min
Inhibition (Cavia porcellus [25]): 0.027%
Duration (Cavia porcellus [26]): 150 min
inhibition (Cavia porcellus [27]): inactive
